In ChEMBL document CHEMBL1132584, “5-Alkyl-2-(alkylthio)-6-(2,6-dihalophenylmethyl)-3, 4-dihydropyrimidin-4(3H)-ones: novel potent and selective dihydro-alkoxy-benzyl-oxopyrimidine derivatives” (J Med Chem, 1999):

Tests used:
[1] = tested on: MT4; test: Selectivity index measured as the ratio of CC50 / EC50.; format: functional
How it was run: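 Selectivity index: CC50 in mock-infected MT-4 cells divided by EC50 against HIV-1 IIIB cytopathicity in MT-4 cells, both from MTT read-out after 4-day culture.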

[2] = molecular target: Human immunodeficiency virus type 1 reverse transcriptase (Human immunodeficiency virus 1, UniProt Q72547); test: Concentration required to inhibit the HIV-1 reverse transcriptase activity by 50%.
How it was run: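 Purified recombinant HIV-1 RT, RNA-dependent polymerase activity. Substrate: [³H]dGTP, […] (1 Ci/mmol). Reaction 30 min at 37 °C, then acid-insoluble radioactivity counted on glass-fibre filters.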

[3] = tested on: MT4; test: Cytotoxicity against mock-infected MT-4 cells.; format: functional; settings: Homo sapiens
How it was run: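 Mock-infected MT-4 cells (1×10^4/well) incubated 4 days at 37 °C alongside the antiviral assay with serial compound dilutions (from 200 mM DMSO stock); viability read by MTT; CC50 is the dose lowering viability of mock-infected cells by 50%; means of at least two separate experiments.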

[4] = tested on: MT4; test: Concentration required to achieve 50% protection of MT-4 cells from HIV-1-induced cytopathogenicity.; format: functional, cell-based; settings: Homo sapiens
How it was run: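 MT-4 cells (1×10^4/well) exposed to test compound dilutions (DMSO stock 200 mM, diluted in medium), then infected with HIV-1 IIIB at 100 CCID50/well; 4-day incubation at 37 °C; viable cells counted by MTT; EC50 is the dose giving 50% protection from virus-induced cytopathicity; means of at least two separate experiments.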

SMILES | Selectivity index [1] [SI] | IC50 [2] [nM] | CC50 [3] [nM] | EC50 [4] [nM]
CCC(C)Sc1nc(O)c(C)c(Cc2ccccc2)n1 (centres undefined) | 140 | 500 | – | –
CCC(C)Sc1nc(O)cc(Cc2ccccc2)n1 (centres undefined) | 125 | 1000 | – | –
Cc1c(O)nc(SC2CCCC2)nc1Cc1ccccc1 | >333 | 500 | > 200000 | –
Oc1cc(Cc2ccccc2)nc(SC2CCCC2)n1 | 86 | 1600 | – | –
CCC(C)Sc1nc(O)cc(Cc2c(Cl)cccc2Cl)n1 (centres undefined) | >1428 | 100 | > 200000 | 140
Oc1cc(Cc2c(Cl)cccc2Cl)nc(SC2CCCC2)n1 | >500 | 400 | > 200000 | 400
CCC(C)Sc1nc(O)cc(Cc2ccccc2F)n1 (centres undefined) | 769 | 300 | 200000 | 260
CCC(C)Sc1nc(O)c(C)c(Cc2ccccc2Cl)n1 (centres undefined) | >741 | 400 | > 200000 | 270
CCCCSc1nc(O)cc(Cc2c(Cl)cccc2Cl)n1 | >454 | 500 | > 200000 | 440
CSc1nc(O)cc(Cc2c(Cl)cccc2Cl)n1 | >62 | 3000 | > 200000 | 3200
CSc1nc(O)c(C)c(Cc2c(Cl)cccc2Cl)n1 | 5.2 | – | > 200000 | 38000
Oc1cc(Cc2c(F)cccc2F)nc(SC2CCCCC2)n1 | >2500 | 90 | > 200000 | 80
Cc1c(O)nc(SC2CCCCC2)nc1Cc1c(F)cccc1F | >2222 | 70 | > 200000 | 90
CC(C)CSc1nc(O)cc(Cc2c(Cl)cccc2Cl)n1 | >444 | 600 | > 200000 | 450
CCCCSc1nc(O)c(C)c(Cc2c(Cl)cccc2Cl)n1 | >171 | 1150 | > 200000 | 1100
Cc1c(O)nc(SCC(C)C)nc1Cc1c(F)cccc1F | 1640 | 90 | 164000 | 100
CSc1nc(O)c(C)c(Cc2c(F)cccc2F)n1 | 1053 | 200 | 200000 | 190
CCC(C)Sc1nc(O)cc(Cc2cccc([N+](=O)[O-])c2)n1 (centres undefined) | 392 | 300 | 157000 | 400
CCC(C)Sc1nc(O)cc(Cc2ccccc2Cl)n1 (centres undefined) | 200 | 1600 | 200000 | 1000
Cc1c(O)nc(SC2CCCC2)nc1Cc1c(Cl)cccc1Cl | >111 | 1700 | > 200000 | 1800
CCC(C)Sc1nc(O)c(C)c(Cc2c(Cl)cccc2Cl)n1 (centres undefined) | >4000 | 60 | > 200000 | 50
CSc1nc(O)cc(Cc2c(F)cccc2F)n1 | >247 | 800 | > 200000 | 810
CCC(C)Sc1nc(O)c(C)c(Cc2cccc(F)c2)n1 (centres undefined) | >166 | 1500 | > 200000 | 1200

SMILES | Selectivity index [1] [SI] | IC50 [2] [nM] | CC50 [3] [nM] | EC50 [4] [nM]
CCCCSc1nc(O)c(C)c(Cc2c(F)cccc2F)n1 | >2500 | 90 | > 200000 | 80
Cc1c(Cc2c(F)cccc2F)nc(SC2CCCC2)[nH]c1=O | >2500 | 80 | > 200000 | 80
O=c1cc(Cc2c(F)cccc2F)nc(SC2CCCC2)[nH]1 | >2500 | 80 | > 200000 | 80
CCC(C)Sc1nc(O)c(C)c(Cc2ccc(F)cc2)n1 (centres undefined) | 9.5 | 13000 | 105000 | 11000
CCC(C)Sc1nc(O)c(C)c(Cc2ccc([N+](=O)[O-])cc2)n1 (centres undefined) | >100 | 1800 | > 200000 | 2000
CCC(C)Sc1nc(O)cc(Cc2ccc(Cl)cc2)n1 (centres undefined) | 24 | 4800 | 120000 | 5000
CCCCSc1nc(O)cc(Cc2c(F)cccc2F)n1 | 900 | 200 | 162000 | 180
Cc1c(O)nc(SC(C)C)nc1Cc1c(Cl)cccc1Cl | >154 | 1150 | > 200000 | 1300
CCC(C)Sc1nc(O)c(C)c(Cc2cccc(Cl)c2)n1 (centres undefined) | >208 | 900 | > 200000 | 960
CCC(C)Sc1nc(O)cc(Cc2cccc(F)c2)n1 (centres undefined) | >286 | 600 | > 200000 | 700
Cc1c(O)nc(SC2CCCCC2)nc1Cc1c(Cl)cccc1Cl | >9 | 4900 | > 200000 | 22000
CCC(C)Sc1nc(O)c(C)c(Cc2ccc(Cl)cc2)n1 (centres undefined) | >20 | 8500 | > 200000 | 9500
CCC(C)Sc1nc(O)cc(Cc2ccccc2[N+](=O)[O-])n1 (centres undefined) | >800 | 300 | > 200000 | 250
Oc1cc(Cc2c(Cl)cccc2Cl)nc(SC2CCCCC2)n1 | >333 | 400 | > 200000 | 600
CCC(C)Sc1nc(O)c(C)c(Cc2cccc([N+](=O)[O-])c2)n1 (centres undefined) | >571 | 400 | > 200000 | 350
Cc1c(O)nc(SCC(C)C)nc1Cc1c(Cl)cccc1Cl | >166 | 1100 | > 200000 | 1200
CCC(C)Sc1nc(O)cc(Cc2ccc(F)cc2)n1 (centres undefined) | 23 | 7400 | > 200000 | 8700
CCC(C)Sc1nc(O)cc(Cc2cccc(Cl)c2)n1 (centres undefined) | 58 | 1900 | 116000 | 2000
Cc1c(Cc2c(F)cccc2F)nc(SC(C)C)[nH]c1=O | >4000 | 50 | > 200000 | 50
CCC(C)Sc1nc(O)c(C)c(Cc2c(F)cccc2F)n1 (centres undefined) | >4000 | 50 | > 200000 | 50
CCC(C)Sc1nc(O)cc(Cc2c(F)cccc2F)n1 (centres undefined) | >5000 | 50 | > 200000 | 40
Cc1ccnc2c1NC(=O)c1cccnc1N2C1CC1 [NEVIRAPINE] | – | – | > 200000 | –
